# Assay results published in ChEMBL document CHEMBL4219066, “Identification and Mitigation of Reactive Metabolites of 2-Aminoimidazole-Containing Microsomal Prostaglandin E Synthase-1 Inhibitors Terminated Due to Clinical Drug-Induced Liver Injury” (J Med Chem, 2018).
# Columns and labels:
# [1] = Drug level in human hepatocytes treated with 2-Chloro-N-(4-cyano-1H-imidazol-2-yl)-5-(pivalamidomethyl)benzamide at 2 uM after 4 hrs by LC-MS/MS analysis; type: ADME, cell-based, Hepatocyte
# [2] = Drug level in rat hepatocytes treated with 2-Chloro-N-(4-cyano-1H-imidazol-2-yl)-5-(pivalamidomethyl)benzamide at 2 uM after 4 hrs by LC-MS/MS analysis; type: ADME, cell-based, Hepatocyte
# [3] = Drug level in human liver microsomes treated with 2 -Chloro-N-(4,5-dimethyl-1H-imidazol-2-yl)-5-(pivalamidomethyl)benzamide at 2 uM after 0.5 hrs in presence of 1:1 ratio of unlabeled GSH and [glycine 13C2,15N]-labelled GSH by HPLC-MS analysis; type: ADME, microsome
# Method in brief: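 Glutathione-trapping incubation in human liver microsomes fortified with GSH to capture reactive intermediates. Metabolites and GSH adducts were identified by MS.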
Drug metabolism [1],Drug metabolism [2],Drug metabolism [3],SMILES
Metabolite_Detected,Metabolite_Detected,–,CC(C)(CO)C(=O)NCc1ccc(Cl)c(C(=O)Nc2nc(C#N)c[nH]2)c1
–,–,Metabolite_Detected,Cc1[nH]c(NC(=O)c2cc(CNC(=O)C(C)(C)C)ccc2Cl)nc1CSC[C@H](NC(=O)CC[C@H](N)C(=O)O)C(=O)NCC(=O)O
